Calls of active or inactive are those of the source. The calls are words filed in the database; no cut-off is given here.
What was measured:
[1] = Cytotoxicity against human W1L2 cells assessed as growth inhibition after 72 hrs by trypan blue assay; type: functional, cell-based; settings: WIL2, 72 h
[2] = Half life in NMRI mouse at 50 mg/kg, iv; type: ADME, organism-based; parameters: dose 50 mg/kg, route intravenous; settings: in vivo
Outline: (§1)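 Mouse PK after a single i.v. dose. Plasma proteins were precipitated with acetonitrile containing internal standard (3:1 v/v). Samples were analysed by UPLC-MS/MS on a C18 column at 40°C with an acetonitrile–0.05% formic acid gradient, using positive electrospray MRM. Parameters were derived by non-compartmental analysis.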

MCF7 [3] = test: Cytotoxicity against human MCF7 cells after 24 hrs by clonogenic assay; type: functional, cell-based; settings: MCF7, 24 h
Outline: (§2)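 Cells were exposed to compound for the indicated time and then seeded in 3% agar over a sheep erythrocyte feeder layer. Plates were cultured 14–21 days at 37 °C, and colonies were counted with a digital colony counter.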

[4] = Cmax in NMRI mouse at 50 mg/kg, iv; type: ADME, organism-based; parameters: dose 50 mg/kg, route intravenous; settings: in vivo; outline: as §1
Mus musculus [5] = test: Toxicity in human A2780 cells xenografted NMRI/nude mouse containing small tumors assessed as effect on body weight at 15 mg/kg, ip bid administered for 10 days; type: organism-based; parameters: dose 15 mg/kg, route intraperitoneal; settings: in vivo, 240 h
Outline: (§3)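 A2780 xenografts were dosed i.p. bid at 15 mg/kg. Large tumours (start 500 mm³) were dosed on days 0-4 + 7-11; small tumours (start 100 mm³) on days 0-9. Tumour volume was calculated as width²×length/2 from caliper diameters, and body weight was recorded during treatment. Tumours were followed after treatment up to the maximum allowed size of 1000 mm³.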

A2780 [6] = test: Cytotoxicity against human A2780 cells assessed as growth inhibition after 72 hrs by WST-1 assay; type: functional, cell-based; settings: A2780, 72 h
[7] = Toxicity in ip dosed NMRI mouse assessed as blood cell count administered as bid for 5 days; type: organism-based; settings: in vivo
[8] = AUC in NMRI mouse at 50 mg/kg, iv; type: ADME, organism-based; parameters: dose 50 mg/kg, route intravenous; settings: plasma; outline: as §1
MCF7 [9] = test: Cytotoxicity against human MCF7 cells after 96 hrs by clonogenic assay; type: functional, cell-based; settings: MCF7, 96 h; outline: as §2
A2780 [10] = test: Cytotoxicity against human A2780 cells after 16 hrs by clonogenic assay; type: functional, cell-based; settings: A2780, 16 h; outline: as §2
A2780 [11] = test: Antitumor activity against human A2780 cells xenografted in NMRI/nude mouse containing small tumors assessed as tumor growth inhibition at 15 mg/kg, ip bid administered for 10 days measured during compound administration; type: functional, organism-based; parameters: dose 15 mg/kg; outline: as §3
Mus musculus [12] = test: Toxicity in human A2780 cells xenografted NMRI/nude mouse containing large tumors assessed as effect on body weight at 15 mg/kg, ip bid administered on day 1 to 4 and day 7 to 11; settings: in vivo
A2780 [13] = test: Antitumor activity against human A2780 cells xenografted in NMRI/nude mouse containing large tumors assessed as tumor growth inhibition at 15 mg/kg, ip bid administered on day 1 to 4 and day 7 to 11 measured after compound treatment; type: functional, organism-based; parameters: dose 15 mg/kg; outline: as §3
[14] = Clearance in NMRI mouse at 50 mg/kg, iv; type: ADME, organism-based; parameters: dose 50 mg/kg, route intravenous; settings: in vivo; outline: as §1
A2780 [15] = test: Antitumor activity against human A2780 cells xenografted in NMRI/nude mouse containing small tumors assessed as tumor growth inhibition at 15 mg/kg, ip bid administered for 10 days measured after compound treatment; type: functional, organism-based; parameters: dose 15 mg/kg; outline: as §3
[16] = Toxicity in ip dosed NMRI mouse assessed as body weight loss administered as bid for 5 days; type: organism-based; settings: in vivo
[17] = biological target: Nicotinamide phosphoribosyltransferase (Homo sapiens, UniProt P43490); test: Inhibition of NAMPT in human HepG2 cells using [14C]-nicotinamide/PRPP as substrate assessed as formation of [14C]-nicotinamide mononucleotide after 1 hr by liquid scintillation counting analysis; type: cell-based
Nicotinamide phosphoribosyltransferase, sequence (P43490 whole entry): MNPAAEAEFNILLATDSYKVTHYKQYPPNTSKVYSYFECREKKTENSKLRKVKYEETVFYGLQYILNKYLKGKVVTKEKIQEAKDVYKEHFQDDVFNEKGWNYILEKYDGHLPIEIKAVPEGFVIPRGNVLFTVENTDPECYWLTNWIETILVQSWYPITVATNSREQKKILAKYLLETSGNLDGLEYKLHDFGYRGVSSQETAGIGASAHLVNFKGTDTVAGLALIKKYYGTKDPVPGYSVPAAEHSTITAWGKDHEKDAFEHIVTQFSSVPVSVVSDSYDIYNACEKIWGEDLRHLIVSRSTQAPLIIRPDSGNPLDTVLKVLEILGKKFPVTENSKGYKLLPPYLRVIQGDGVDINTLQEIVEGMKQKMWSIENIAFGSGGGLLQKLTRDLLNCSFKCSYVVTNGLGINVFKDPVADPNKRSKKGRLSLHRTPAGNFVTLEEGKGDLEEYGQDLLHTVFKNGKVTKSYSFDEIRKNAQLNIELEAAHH

A2780 [18] = test: Antitumor activity against human A2780 cells xenografted in NMRI/nude mouse assessed as tumor growth inhibition at 15 mg/kg, ip bid administered for 5 days measured at day 14 relative to vehicle-treated control; type: functional; settings: route intraperitoneal
[19] = Tmax in NMRI mouse at 50 mg/kg, iv; type: ADME, organism-based; parameters: dose 50 mg/kg, route intravenous; settings: in vivo; outline: as §1
SK-OV-3 = test: Cytotoxicity against human SKOV3 cells by clonogenic assay; type: functional, cell-based
HCT-116 [20] = test: Cytotoxicity against APO866-resistant human HCT116 cells assessed as growth inhibition after 72 hrs by WST-1 assay; type: functional, cell-based; settings: HCT-116, 72 h
HCT-116 [21] = test: Cytotoxicity against human HCT116 cells assessed as growth inhibition after 72 hrs by WST-1 assay; type: functional, cell-based; settings: HCT-116, 72 h
A2780 [22] = test: Antitumor activity against human A2780 cells xenografted in NMRI/nude mouse containing large tumors assessed as tumor growth inhibition at 15 mg/kg, ip bid administered on day 1 to 4 and day 7 to 11 measured during compound administration; type: functional, organism-based; parameters: dose 15 mg/kg; outline: as §3
MCF7 [23] = test: Cytotoxicity against human MCF-7 cells assessed as growth inhibition after 72 hrs by WST-1 assay; type: functional, cell-based; settings: MCF7, 72 h
[24] = Apparent volume of distribution in NMRI mouse at 50 mg/kg, iv; type: ADME, organism-based; parameters: dose 50 mg/kg, route intravenous; settings: in vivo, read-out: Vz; outline: as §1
DU-145 = test: Cytotoxicity against human DU145 cells by clonogenic assay; type: functional, cell-based
[25] = Cytotoxicity against human NYH cells by clonogenic assay; type: functional, cell-based
HCT-116 [26] = test: Resistance factor, ratio of IC50 for APO866-resistant human HCT116 cells to IC50 for human HCT116 cells; type: functional
PC-3 = test: Cytotoxicity against human PC3 cells by clonogenic assay; type: functional, cell-based
A2780 [27] = test: Antitumor activity against human A2780 cells xenografted in NMRI/nude mouse assessed as tumor growth inhibition at 5 to 10 mg/kg, ip bid administered for 10 days measured during compound administration; type: functional, organism-based
Outline: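 Mice bearing large A2780 xenografts were dosed i.p. bid at 5 and 10 mg/kg. Toxic signs were scored as body weight loss and reduced activity level compared with control mice. Tumour volume was estimated as width²×length/2.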

A2780 [28] = test: Cytotoxicity against human A2780 cells after 24 hrs by clonogenic assay; type: functional, cell-based; settings: A2780, 24 h; outline: as §2
A2780 [29] = test: Ratio of APO866 to compound for antitumor activity against human A2780 cells xenografted in NMRI/nude mouse; type: functional
A2780 [30] = test: Antitumor activity against human A2780 cells xenografted in NMRI/nude mouse assessed as tumor growth inhibition at 2.5 mg/kg, ip bid administered for 5 days measured at day 14 relative to vehicle-treated control; type: functional; settings: route intraperitoneal
Outline: (§4)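 A2780 xenografts started from small tumours (about 100 mm³). Dosing was i.p. bid on days 0-4. Tumour volume was estimated as width²×length/2 and compared at day 14 with vehicle-treated animals as T/C%.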

A-431 = test: Cytotoxicity against human A431 cells by clonogenic assay; type: functional, cell-based
A2780 [31] = test: Antitumor activity against human A2780 cells xenografted in NMRI/nude mouse assessed as tumor growth inhibition at 0.63 mg/kg, ip bid administered for 5 days measured at day 14 relative to vehicle-treated control; type: functional; settings: route intraperitoneal; outline: as §4
A2780 [32] = test: Antitumor activity against human A2780 cells xenografted in NMRI/nude mouse containing large tumors assessed as tumor growth inhibition at 3 mg/kg, ip bid administered on day 1 to 4 and day 7 to 11 measured during compound administration; type: functional, organism-based; parameters: dose 3 mg/kg
A2780 [33] = test: Antitumor activity against human A2780 cells xenografted in NMRI/nude mouse assessed as tumor growth inhibition at 1.25 mg/kg, ip bid administered for 5 days measured at day 14 relative to vehicle-treated control; type: functional; settings: route intraperitoneal; outline: as §4

## C#CCN(Cc1cc2c(O)nc(C)nc2cc1Br)c1ccc(C(=O)NCc2cccnc2)cc1
[1]
  IC50: 2.8 nM

## N#C/N=C(\NCCCCCCS(=O)(=O)N(CCF)OCC1CCCCC1)Nc1ccncc1
[2]
  half-life: 21.6 min
MCF7 [3]
  IC50: > 50 nM
[4]
  Cmax: 78.5 µg/mL
Mus musculus [5]
  Activity: Non-toxic
A2780 [6]
  IC50: 0.052 nM
[7]
  MTD at 120 h: < 10 mg/kg
[8]
  AUC: 47500 ng·h/mL
MCF7 [9]
  IC50: 0.98 nM
A2780 [10]
  IC50: 0.43 nM
A2780 [11]
  TGI: Active
Mus musculus [12]
  Activity: Non-toxic
A2780 [13]
  TGI: inactive
[14]
  clearance: 17.5 mL/min/kg
A2780 [15]
  TGI: inactive
[16]
  MTD at 120 h: < 10 mg/kg
[17]
  IC50: 3.2 nM
A2780 [18]
  T/C: 52%
[19]
  Tmax: 4.8 min
SK-OV-3
  IC50: 3.4 nM
HCT-116 [20]
  IC50: > 5000 nM
HCT-116 [21]
  IC50: 3.6 nM
A2780 [22]
  TGI: Active
MCF7 [23]
  IC50: 0.1 nM
[24]
  Vd: 0.547 L/kg
DU-145
  IC50: 6.39 nM
[25]
  IC50: 0.05 nM
HCT-116 [26]
  Ratio IC50: 128
PC-3
  IC50: 0.35 nM

## N#C/N=C(\NCCCCCCS(=O)(=O)N(OCCN1CCOCC1)C1CCCCC1)Nc1ccncc1
MCF7 [3]
  IC50: > 50 nM
A2780 [27]
  TGI: Active
A2780 [6]
  IC50: 0.025 nM
MCF7 [9]
  IC50: 1.9 nM
A2780 [28]
  IC50: 0.55 nM
A2780 [29]
  Ratio: 12
SK-OV-3
  IC50: 9.9 nM
HCT-116 [20]
  IC50: > 5000 nM
HCT-116 [21]
  IC50: 1.9 nM
MCF7 [23]
  IC50: 0.33 nM
A2780 [30]
  T/C: 24%
DU-145
  IC50: > 50 nM
[25]
  IC50: 0.3 nM
A-431
  IC50: > 50 nM
HCT-116 [26]
  Ratio IC50: 128
A2780 [31]
  T/C: 82%
A2780 [32]
  TGI: Active
A2780 [33]
  T/C: 40%
PC-3
  IC50: 0.53 nM

Source: ChEMBL document CHEMBL3091343, “Nicotinamide phosphoribosyltransferase inhibitors, design, preparation, and structure-activity relationship” (J Med Chem, 2013)
